Test results: ChEMBL document CHEMBL3407378, “Design, synthesis and biological evaluation of novel 7-alkylamino substituted benzo[a]phenazin derivatives as dual topoisomerase I/II inhibitors” (Eur J Med Chem, 2015)
Active and inactive are the calls of the source. The rule behind the calls is not given here.

Legend:
[1] = target: DNA topoisomerase 2-alpha (Homo sapiens) (UniProt P11388); assay: Inhibition of human Topo 2-mediated relaxation of supercoiled pBR322 plasmid at 25 uM after 30 mins by agarose gel electrophoresis
[2] = Cytotoxicity against human HL60 cells after 48 hrs by MTT assay; format: functional, cell-based; conditions: HL-60, 48 h
Outline: (§1)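 Cells seeded 1 × 10^4 per well and incubated overnight, then given compound at 0–50 µM for 48 h. MTT added (20 µL of 5 mg/mL stock) for 4 h at 37 °C; formazan dissolved in DMSO, absorbance read at 570 nm. Triplicates; IC50 from mean OD versus concentration curves.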

[3] = system: K562; assay: Cytotoxicity against human K562 cells after 48 hrs by MTT assay; format: functional, cell-based; conditions: K562, 48 h; outline: as §1
[4] = system: HeLa; assay: Cytotoxicity against human HeLa cells after 48 hrs by MTT assay; format: functional, cell-based; outline: as §1
[5] = system: A549; assay: Cytotoxicity against human A549 cells after 48 hrs by MTT assay; format: functional, cell-based; conditions: A549, 48 h; outline: as §1
[6] = target: DNA topoisomerase 2-alpha (Homo sapiens) (UniProt P11388); assay: Inhibition of human Topo 2 ATPase domain expressed in yeast BCY123 strain at 25 uM after 1 hr by nonisotopic malachite green assay
Outline: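 Human Topo II ATPase domain overexpressed in yeast BCY123 and purified. Assay buffer: 100 mM Tris-HCl pH 7.4, 20 mM KCl, 6 mM MgCl2. Reaction of 25 µL with compound, started with 1 mM ATP, 1 h at 37 °C. Phosphate detected with malachite green at OD620. No-enzyme background set as 100% inhibition and enzyme-only as 0%.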

[7] = target: DNA topoisomerase 2-alpha (Homo sapiens) (UniProt P11388); assay: Competitive inhibition of human Topo 2 ATPase domain expressed in yeast BCY123 strain after 1 hr by Lineweaver-Burk plot method
Outline: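 Human Topo II ATPase domain expressed in yeast BCY123 and purified. Assay buffer: 100 mM Tris-HCl pH 7.4, 20 mM KCl, 6 mM MgCl2. ATP at 250, 500, 800, 1,000 and 2000 µM at each fixed compound level (0, 5, 25, 50, 100 µM), 1 h at 37 °C. Phosphate read by malachite green at 620 nm.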

[8] = system: Nucleic Acid; assay: Binding affinity to Escherichia coli pBR322 DNA assessed as DNA intercalation activity compound preincubated for 10 mins before enzyme addition by DNA unwinding assay in presence of topoisomerase 1; format: nucleic-acid assay
[9] = target: T1, DNA topoisomerase 1 (Homo sapiens) (UniProt P11387); assay: Inhibition of Topo 1 (unknown origin)-mediated relaxation of supercoiled pBR322 plasmid at 25 uM after 30 mins by agarose gel electrophoresis
T1 sequence (whole entry): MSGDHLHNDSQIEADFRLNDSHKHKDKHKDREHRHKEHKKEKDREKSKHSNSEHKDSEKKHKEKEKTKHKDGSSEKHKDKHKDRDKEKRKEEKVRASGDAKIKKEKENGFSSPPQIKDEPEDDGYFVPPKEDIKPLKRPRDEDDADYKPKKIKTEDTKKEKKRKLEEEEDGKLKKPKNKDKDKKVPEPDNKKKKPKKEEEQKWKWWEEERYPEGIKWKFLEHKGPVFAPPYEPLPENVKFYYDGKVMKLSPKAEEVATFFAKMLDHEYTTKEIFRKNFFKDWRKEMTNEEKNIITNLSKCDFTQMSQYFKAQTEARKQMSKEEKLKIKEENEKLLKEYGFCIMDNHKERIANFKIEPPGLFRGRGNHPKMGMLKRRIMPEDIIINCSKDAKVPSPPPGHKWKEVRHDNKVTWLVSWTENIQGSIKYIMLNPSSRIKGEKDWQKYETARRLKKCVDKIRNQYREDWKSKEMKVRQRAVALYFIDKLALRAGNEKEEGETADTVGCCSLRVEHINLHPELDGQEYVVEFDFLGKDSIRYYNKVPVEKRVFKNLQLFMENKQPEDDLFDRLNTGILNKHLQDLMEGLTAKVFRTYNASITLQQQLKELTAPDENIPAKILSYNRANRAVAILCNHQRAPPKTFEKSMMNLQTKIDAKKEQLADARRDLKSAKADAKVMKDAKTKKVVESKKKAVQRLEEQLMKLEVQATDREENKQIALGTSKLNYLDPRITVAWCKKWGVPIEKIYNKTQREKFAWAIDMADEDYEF
Outline: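 Topo I with supercoiled pBR322 and compound, 30 min at 37 °C. Stopped with SDS/bromophenol blue/glycerol dye; run on 1% agarose gel in TAE for 1 h and stained with Gel Red.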

[10] = target: DNA topoisomerase 2-alpha (Homo sapiens) (UniProt P11388); assay: Inhibition of human Topo 2-mediated relaxation of supercoiled pBR322 plasmid at 25 to 50 uM after 30 mins by agarose gel electrophoresis
[11] = target: T2, DNA topoisomerase (Bos taurus) (UniProt A0JN73); assay: Induction of calf thymus Topo 1-pBR322 DNA cleavage complex formation assessed as nicked DNA formation at 0.5 to 10 uM after 30 mins by optical density analysis
T2 sequence (whole entry): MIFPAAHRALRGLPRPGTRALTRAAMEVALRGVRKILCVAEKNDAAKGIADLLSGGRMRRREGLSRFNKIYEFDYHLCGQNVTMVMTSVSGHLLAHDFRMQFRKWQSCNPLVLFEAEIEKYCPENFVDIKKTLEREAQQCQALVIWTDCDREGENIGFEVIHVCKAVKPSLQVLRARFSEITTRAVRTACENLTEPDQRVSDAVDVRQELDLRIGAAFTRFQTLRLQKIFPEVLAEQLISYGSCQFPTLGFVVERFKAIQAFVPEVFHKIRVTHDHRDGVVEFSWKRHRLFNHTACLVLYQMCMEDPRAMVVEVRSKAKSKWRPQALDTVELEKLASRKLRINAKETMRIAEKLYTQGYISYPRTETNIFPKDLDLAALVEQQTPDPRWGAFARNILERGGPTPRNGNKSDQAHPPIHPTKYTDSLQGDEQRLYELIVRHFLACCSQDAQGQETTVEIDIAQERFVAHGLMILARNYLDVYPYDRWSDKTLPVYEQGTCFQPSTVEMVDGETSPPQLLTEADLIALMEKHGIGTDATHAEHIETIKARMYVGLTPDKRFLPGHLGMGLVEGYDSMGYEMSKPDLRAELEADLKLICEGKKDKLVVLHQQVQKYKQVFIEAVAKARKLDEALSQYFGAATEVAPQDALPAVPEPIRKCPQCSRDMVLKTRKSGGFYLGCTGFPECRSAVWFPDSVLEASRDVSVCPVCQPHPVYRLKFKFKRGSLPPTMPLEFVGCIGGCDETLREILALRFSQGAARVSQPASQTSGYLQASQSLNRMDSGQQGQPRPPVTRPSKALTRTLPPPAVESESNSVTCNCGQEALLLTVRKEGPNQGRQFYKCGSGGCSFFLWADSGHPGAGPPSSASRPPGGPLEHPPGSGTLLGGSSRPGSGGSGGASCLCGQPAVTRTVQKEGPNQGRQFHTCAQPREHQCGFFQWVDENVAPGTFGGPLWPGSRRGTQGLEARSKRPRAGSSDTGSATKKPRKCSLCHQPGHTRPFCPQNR
Outline: (§2)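 Calf thymus Topo I (10 units) with 0.1 µg supercoiled pBR322 and compound (0.5–50 µM) in Topo I buffer pH 7.5, 6 min at 37 °C. Complexes trapped with SDS then NaEDTA, proteinase K 30 min at 45 °C, heated 70 °C for 2 min, 1% agarose gel with ethidium bromide. Nicked DNA quantified by optical density.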

[12] = target: T2, DNA topoisomerase (Bos taurus); assay: Induction of calf thymus Topo 1-pBR322 DNA cleavage complex formation assessed as nicked DNA formation at 10 uM after 30 mins by optical density analysis relative to control; outline: as §2
[13] = target: T2, DNA topoisomerase (Bos taurus); assay: Induction of calf thymus Topo 1-pBR322 DNA cleavage complex formation assessed as nicked DNA formation at 25 to 50 uM after 30 mins by optical density analysis relative to control; outline: as §2
[14] = target: T1, DNA topoisomerase 1 (Homo sapiens); assay: Induction of Topo 1-DNA cleavage complex formation in human HL60 cells after 1 hr by ICE assay; format: cell-based; conditions: HL-60
Outline: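 Mid-log phase HL-60 cells exposed to 2, 5 or 10 µM compound (DMSO vehicle 1.0% v/v) for 1 h, then lysed in DNAzol. DNA was ethanol-precipitated, redissolved and quantified. 2 µg DNA in 25 mM NaH2PO4 pH 6.5 was blotted onto nitrocellulose. Covalent Topo I was probed with rabbit anti-human Topo I (1:1000) and HRP secondary (1:3000), read by chemiluminescence.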

[15] = target: DNA topoisomerase 2-alpha (Homo sapiens) (UniProt P11388); assay: Induction of human Topo 2-pBR322 DNA cleavage complex formation assessed as linear DNA formation at 10 to 50 uM by agarose gel electrophoresis
[16] = system: Nucleic Acid; assay: Binding affinity to Escherichia coli pBR322 DNA assessed as DNA intercalation activity compound preincubated at 5 to 100 uM for 10 mins before enzyme addition by DNA unwinding assay in presence of topoisomerase 1; format: nucleic-acid assay
[17] = system: Calf thymus DNA; assay: Binding affinity to calf thymus DNA at 15 uM after 5 mins by UV-vis spectrometry; format: nucleic-acid assay; conditions: Bos taurus
Outline: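 Compound at 15 µM in DPBS pH 7.4 with 1% DMSO, titrated with CT-DNA (0–24 µM, quantified at 260 nm, ε 13,200 M(bp)-1 cm-1). Equilibrated 5 min at room temperature; absorption spectra recorded 400–600 nm; Kapp derived from titration.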

Chain of DNA topoisomerase 2-alpha (Homo sapiens) (P11388 whole entry, the tested form may be a part): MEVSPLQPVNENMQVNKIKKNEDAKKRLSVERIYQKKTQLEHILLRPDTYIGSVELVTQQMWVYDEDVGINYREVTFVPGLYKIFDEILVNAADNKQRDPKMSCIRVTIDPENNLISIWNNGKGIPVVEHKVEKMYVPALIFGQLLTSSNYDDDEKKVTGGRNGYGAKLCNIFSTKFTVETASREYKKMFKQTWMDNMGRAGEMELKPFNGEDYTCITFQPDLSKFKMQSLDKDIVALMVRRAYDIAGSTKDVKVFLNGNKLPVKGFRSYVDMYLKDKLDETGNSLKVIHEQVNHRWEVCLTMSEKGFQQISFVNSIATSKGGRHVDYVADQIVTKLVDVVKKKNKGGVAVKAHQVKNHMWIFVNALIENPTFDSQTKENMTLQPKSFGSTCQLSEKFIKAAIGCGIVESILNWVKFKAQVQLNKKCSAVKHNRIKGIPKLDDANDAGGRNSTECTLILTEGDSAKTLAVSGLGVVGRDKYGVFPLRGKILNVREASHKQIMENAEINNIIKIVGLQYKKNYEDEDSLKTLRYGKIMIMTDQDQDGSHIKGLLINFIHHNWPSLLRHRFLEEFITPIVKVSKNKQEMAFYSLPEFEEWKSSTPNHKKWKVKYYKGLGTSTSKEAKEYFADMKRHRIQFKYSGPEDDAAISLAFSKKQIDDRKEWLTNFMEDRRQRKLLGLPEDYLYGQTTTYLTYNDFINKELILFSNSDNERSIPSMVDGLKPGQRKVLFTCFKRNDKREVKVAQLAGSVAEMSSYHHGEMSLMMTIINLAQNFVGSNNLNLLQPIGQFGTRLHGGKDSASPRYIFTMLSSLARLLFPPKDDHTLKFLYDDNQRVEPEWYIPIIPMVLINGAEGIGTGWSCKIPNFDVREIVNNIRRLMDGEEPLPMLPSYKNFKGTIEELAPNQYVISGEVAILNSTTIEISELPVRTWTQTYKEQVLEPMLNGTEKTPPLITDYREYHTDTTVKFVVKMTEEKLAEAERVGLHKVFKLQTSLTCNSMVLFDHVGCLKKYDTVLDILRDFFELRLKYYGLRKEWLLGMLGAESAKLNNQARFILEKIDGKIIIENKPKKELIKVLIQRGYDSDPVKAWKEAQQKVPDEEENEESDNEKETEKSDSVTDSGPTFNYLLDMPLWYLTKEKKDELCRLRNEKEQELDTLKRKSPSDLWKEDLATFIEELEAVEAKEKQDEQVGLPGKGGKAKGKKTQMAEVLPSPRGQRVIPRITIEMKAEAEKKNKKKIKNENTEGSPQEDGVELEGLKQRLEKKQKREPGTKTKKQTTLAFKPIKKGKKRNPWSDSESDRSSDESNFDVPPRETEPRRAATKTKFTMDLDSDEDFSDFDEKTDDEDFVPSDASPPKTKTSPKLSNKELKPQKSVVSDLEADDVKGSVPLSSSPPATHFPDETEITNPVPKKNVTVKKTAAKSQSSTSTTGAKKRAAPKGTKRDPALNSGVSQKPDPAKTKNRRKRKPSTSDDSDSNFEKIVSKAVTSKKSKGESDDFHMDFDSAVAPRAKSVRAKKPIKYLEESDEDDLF

Compound	Topo 2 inhibition (active/not active) [1]	IC50 [2] [µM]	IC50 [3] [µM]	IC50 [4] [µM]	IC50 [5] [µM]	inhibition [6] [%]	inhibition [7]	Activity [8]	Topo I relaxation inhibition (active/not active) [9]	Topo 2 inhibition (active/not active) [10]	Activity [11]	fold change (FC) [12]	Activity [13]	Activity [14]	Activity [15]	Activity [16]	Kapp [17] [×10⁵ /M]
COc1ccc2c3nc4ccc(OC)cc4n(CCCN(C)C)c-3cc(=O)c2c1	Active	0.09	8.73	18.2	26.4	78	Dose-dependent effect	–	–	–	–	–	–	–	–	–	–
CC[n+]1c(-c2ccccc2)c2cc(N)ccc2c2ccc(N)cc21	–	–	–	–	–	–	–	Dose-dependent effect	–	–	–	–	–	–	–	–	–
CN(C)CCCCn1c2cc(=O)c3ccccc3c-2nc2ccccc21	–	0.38	4.73	21.4	16.3	–	–	–	Active	Active	Dose-dependent effect	2.5	Active	Dose-dependent effect	inactive	Active	4.83
